Experimental data reported in ChEMBL document CHEMBL1126008, “Decorporation of aged americium deposits by oral administration of lipophilic polyamino carboxylic acids” (1992).

Assays:
[1] = tested on: Rattus norvegicus; experiment: Reduction in both femora 241Am after daily feeding of 200 uM of the compound/kg of body weight to rats for 10 days; assay type: functional
In short: (§1)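 Sprague-Dawley rats aged 60 days, nine per group. ²⁴¹Am in citrate buffer pH 3.5 given as a single jugular iv injection. From one week later, compound given at 50 μmol/rat (about 200 μmol/kg) in a daily 25 g chow ration for 10 days; untreated controls. Tissues counted for ²⁴¹Am at necropsy. Reduction = […]. p values given.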

[2] = tested on: Rattus norvegicus; experiment: Reduction in carcass 241Am after daily feeding of 200 uM of the compound/kg of body weight to rats for 10 days; assay type: functional; in short: as §1
[3] = tested on: Rattus norvegicus; experiment: Reduction in liver 241Am after daily feeding of 200 uM of the compound/kg of body weight to rats for 10 days; assay type: functional; in short: as §1
[4] = tested on: Rattus norvegicus; experiment: Reduction in one kidney 241AM after daily feeding of 200 uM of the compound/kg of body weight to rats for 10 days; assay type: functional; in short: as §1
[5] = tested on: Rattus norvegicus; experiment: Reduction in whole body 241Am after daily feeding of 200 uM of the compound/kg of body weight to rats for 10 days; assay type: functional; in short: as §1
[6] = tested on: Rattus norvegicus; experiment: Weight gain after daily feeding of 200 uM of the compound/kg of body weight to rats for 10 days; assay type: functional
In short: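 Sprague-Dawley rats aged 60 days, nine per group, given ²⁴¹Am iv (jugular, citrate pH 3.5) one week before feeding began. Compound given at 50 μmol/rat (about 200 μmol/kg) daily in 25 g chow for 10 days; untreated controls. Weight gain over the feeding period reported as mean ± deviation.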

[7] = tested on: Canis familiaris; experiment: In vitro elimination of Pu (given as citrate) from in vivo tagged canine liver cytosol after administration of the compound; value expressed as following filtrate to residue activity; assay type: functional, Canis lupus familiaris
In short: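 Liver homogenate in 0.25 M sucrose from a dog injected with Pu-citrate 7 days before sacrifice. Spun 20 min at 40000g to give cytosol, which was dialyzed against 50 mM TRIS-HCl. Cytosol mixed 1:1 with 4 mM compound (stock) in 0.1 M TRIS-HCl, pH 7.5, 270–300 mOsm. Incubated 2 h at 40 °C, then pressure-filtered through a 10000 Da cutoff. Read-out: Pu filtrate/residue ratio; control had no compound.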

[8] = organism: Rattus norvegicus; experiment: Percent retention in rat carcass was measured in situ using intestinal tied-loop technique; assay type: functional, organism-based
[9] = organism: Rattus norvegicus; experiment: Percent retention in rat gut section was measured in situ using intestinal tied-loop technique; assay type: functional, organism-based
[10] = organism: Rattus norvegicus; experiment: Percent retention in rat liver was measured in situ using intestinal tied-loop technique; assay type: functional, organism-based
[11] = organism: Rattus norvegicus; experiment: Percent retention in rat lumen was measured in situ using intestinal tied-loop technique; assay type: functional, organism-based
[12] = organism: Rattus norvegicus; experiment: Percent retention in rat visera was measured in situ using intestinal tied-loop technique; assay type: functional, organism-based

SMILES | Reduction [1] [%] | Reduction [2] [%] | Reduction [3] [%] | Reduction [4] [%] | Reduction [5] [%] | Weight [6] [g] | Activity [7] | Retention [8] [%] | Retention [9] [%] | Retention [10] [%] | Retention [11] [%] | Retention [12] [%]
CCCCCCCCCCCCCCCCCCCCCCN(CCN(CCN(CCN(CC(=O)O)CC(=O)O)CC(=O)O)CC(=O)O)CC(=O)O | 32 | 37 | 89 | 26 | 44 | 70.2 |  |  |  |  |  | 
CCCCCCCCCCCCN(CCN(CCN(CCN(CC(=O)O)CC(=O)O)CC(=O)O)CC(=O)O)CC(=O)O | 17 | 20 | 71 | 23 | 29 | 55.7 | 0.26 | 20 | 73 | 3 | 73 | 4
CCCCCCCCN(CCN(CCN(CCN(CC(=O)O)CC(=O)O)CC(=O)O)CC(=O)O)CC(=O)O |  |  |  |  |  |  | 0.16 |  |  |  |  | 
